From ChEMBL document CHEMBL3763019, “Discovery of benzenesulfonamide derivatives as potent PI3K/mTOR dual inhibitors with in vivo efficacies against hepatocellular carcinoma” (Bioorg Med Chem, 2016)

Columns and labels:
[1] = tested on: A549; experiment: Cytotoxicity against human A549 cells after 72 hrs by MTT assay; format: functional, cell-based; conditions: A549, 72 h
How it was run: (§1)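 Log-phase cells at 40,000–50,000 cells/mL in DMEM with 10% FBS and antibiotics were seeded and cultured overnight at 37 °C, 5% CO₂. Compounds were diluted in DMSO/PBS from 10^-4 to 10^-9 M and applied for 72 h. MTT (5 mg/mL stock) was then added for 4 h and absorbance read at 570 nm. IC50 came from nonlinear regression on triplicate wells, averaged.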

[2] = Cytotoxicity against human HCT116 cells after 72 hrs by MTT assay; format: functional, cell-based; conditions: HCT-116, 72 h; how it was run: as §1
[3] = Cytotoxicity against human Bel7404 cells after 72 hrs by MTT assay; format: functional, cell-based; conditions: BEL-7404, 72 h; how it was run: as §1
[4] = tested on: MDA-MB-231; experiment: Cytotoxicity against human MDA-MB-231 cells after 72 hrs by MTT assay; format: functional, cell-based; conditions: MDA-MB-231, 72 h; how it was run: as §1
[5] = target: T1, Phosphatidylinositol 4,5-bisphosphate 3-kinase catalytic subunit gamma isoform (Homo sapiens, UniProt P48736); experiment: Inhibition of PI3K-gamma (unknown origin) after 40 mins by ADP-Glo luminescent kinase assay
How it was run: (§2)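 Final enzyme was PI3Kβ 4.8 nM and PI3Kγ 7.6 nM. ADP-Glo reagent stopped the reaction (40 min), then detection reagent was added (60 min) and luminescence read. Percent inhibition was derived from RLU.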
Target sequence in this assay (P48736 whole entry, canonical isoform): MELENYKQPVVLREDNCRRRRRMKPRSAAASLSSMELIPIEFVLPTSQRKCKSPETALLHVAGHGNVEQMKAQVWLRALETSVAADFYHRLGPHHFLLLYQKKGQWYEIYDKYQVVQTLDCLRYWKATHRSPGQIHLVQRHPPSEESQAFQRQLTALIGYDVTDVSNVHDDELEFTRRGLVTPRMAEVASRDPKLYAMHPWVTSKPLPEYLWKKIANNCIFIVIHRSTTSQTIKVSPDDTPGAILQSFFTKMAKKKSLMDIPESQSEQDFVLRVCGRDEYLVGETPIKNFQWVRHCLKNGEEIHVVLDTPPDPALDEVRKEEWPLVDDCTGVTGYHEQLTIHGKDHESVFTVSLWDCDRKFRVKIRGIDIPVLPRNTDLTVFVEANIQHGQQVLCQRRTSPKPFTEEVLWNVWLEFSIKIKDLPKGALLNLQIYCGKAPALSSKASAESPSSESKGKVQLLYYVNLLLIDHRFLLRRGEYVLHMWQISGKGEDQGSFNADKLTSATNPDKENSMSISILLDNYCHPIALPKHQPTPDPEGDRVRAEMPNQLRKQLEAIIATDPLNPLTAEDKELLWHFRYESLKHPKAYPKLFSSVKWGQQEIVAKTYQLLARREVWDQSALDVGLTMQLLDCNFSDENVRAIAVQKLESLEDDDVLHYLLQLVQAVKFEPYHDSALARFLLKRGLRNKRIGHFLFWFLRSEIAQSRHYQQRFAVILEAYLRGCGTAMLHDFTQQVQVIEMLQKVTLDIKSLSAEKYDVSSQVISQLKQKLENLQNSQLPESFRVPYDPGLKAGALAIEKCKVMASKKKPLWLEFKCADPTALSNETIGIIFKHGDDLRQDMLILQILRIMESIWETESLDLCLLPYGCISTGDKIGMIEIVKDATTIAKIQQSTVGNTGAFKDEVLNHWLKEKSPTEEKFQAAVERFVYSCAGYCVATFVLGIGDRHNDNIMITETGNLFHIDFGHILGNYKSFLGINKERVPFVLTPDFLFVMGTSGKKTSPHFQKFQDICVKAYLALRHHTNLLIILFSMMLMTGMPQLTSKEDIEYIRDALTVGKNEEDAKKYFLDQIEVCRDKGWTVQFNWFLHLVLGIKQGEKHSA

[6] = target: Phosphatidylinositol 4,5-bisphosphate 3-kinase catalytic subunit alpha isoform (Homo sapiens, UniProt P42336); experiment: Inhibition of PI3K-alpha (unknown origin) using PIP2 as substrate incubated for 1 hr by Kinase-Glo luminescent kinase assay
[7] = target: T2, Phosphatidylinositol 4,5-bisphosphate 3-kinase catalytic subunit delta isoform (Homo sapiens) (UniProt O00329); experiment: Inhibition of PI3K-delta (unknown origin) using PIP2 as substrate at 10 nM incubated for 1 hr by Kinase-Glo luminescent kinase assay
T2 sequence (whole entry): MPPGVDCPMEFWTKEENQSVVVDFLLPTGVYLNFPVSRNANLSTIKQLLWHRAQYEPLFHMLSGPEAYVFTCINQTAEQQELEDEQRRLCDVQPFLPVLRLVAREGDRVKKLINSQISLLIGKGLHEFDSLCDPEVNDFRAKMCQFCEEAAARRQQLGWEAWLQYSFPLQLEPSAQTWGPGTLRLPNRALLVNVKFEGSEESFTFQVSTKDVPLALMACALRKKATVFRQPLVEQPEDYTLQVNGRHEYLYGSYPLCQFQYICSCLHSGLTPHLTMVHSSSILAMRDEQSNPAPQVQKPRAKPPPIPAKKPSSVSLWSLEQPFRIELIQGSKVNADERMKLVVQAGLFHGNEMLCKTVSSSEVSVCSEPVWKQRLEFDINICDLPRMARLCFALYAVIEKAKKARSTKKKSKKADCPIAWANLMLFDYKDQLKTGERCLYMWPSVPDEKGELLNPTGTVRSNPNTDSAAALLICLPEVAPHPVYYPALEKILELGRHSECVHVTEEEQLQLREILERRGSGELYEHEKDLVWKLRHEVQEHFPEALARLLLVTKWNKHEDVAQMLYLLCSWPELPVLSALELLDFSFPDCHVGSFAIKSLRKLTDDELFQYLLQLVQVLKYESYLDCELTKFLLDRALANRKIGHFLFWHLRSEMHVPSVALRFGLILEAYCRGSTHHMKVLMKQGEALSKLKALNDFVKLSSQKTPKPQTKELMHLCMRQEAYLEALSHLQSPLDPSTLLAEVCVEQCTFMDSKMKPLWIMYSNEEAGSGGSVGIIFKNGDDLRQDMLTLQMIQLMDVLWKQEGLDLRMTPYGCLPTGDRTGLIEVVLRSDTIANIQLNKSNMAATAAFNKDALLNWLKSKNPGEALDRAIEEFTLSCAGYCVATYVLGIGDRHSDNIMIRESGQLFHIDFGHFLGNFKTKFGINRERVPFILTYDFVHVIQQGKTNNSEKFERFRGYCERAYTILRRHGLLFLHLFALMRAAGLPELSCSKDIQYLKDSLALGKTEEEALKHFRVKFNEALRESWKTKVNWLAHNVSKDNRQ
How it was run: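 Final PIP2 was 50 µM and ATP 25 µM; PI3Kδ was 1.65 nM. Reactions ran 1 h at room temperature, then Kinase-Glo was added for 15 min before reading luminescence. Percent inhibition was derived from RLU. Dose-response used ten 3-fold dilutions (top 100 or 500 nM) in duplicate.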

[8] = target: T3, Phosphatidylinositol 4,5-bisphosphate 3-kinase catalytic subunit beta isoform (Homo sapiens, UniProt P42338); experiment: Inhibition of PI3K-beta (unknown origin) at 10 nM after 40 mins by ADP-Glo luminescent kinase assay; how it was run: as §2
Target sequence in this assay (P42338 whole entry, looked up, canonical isoform): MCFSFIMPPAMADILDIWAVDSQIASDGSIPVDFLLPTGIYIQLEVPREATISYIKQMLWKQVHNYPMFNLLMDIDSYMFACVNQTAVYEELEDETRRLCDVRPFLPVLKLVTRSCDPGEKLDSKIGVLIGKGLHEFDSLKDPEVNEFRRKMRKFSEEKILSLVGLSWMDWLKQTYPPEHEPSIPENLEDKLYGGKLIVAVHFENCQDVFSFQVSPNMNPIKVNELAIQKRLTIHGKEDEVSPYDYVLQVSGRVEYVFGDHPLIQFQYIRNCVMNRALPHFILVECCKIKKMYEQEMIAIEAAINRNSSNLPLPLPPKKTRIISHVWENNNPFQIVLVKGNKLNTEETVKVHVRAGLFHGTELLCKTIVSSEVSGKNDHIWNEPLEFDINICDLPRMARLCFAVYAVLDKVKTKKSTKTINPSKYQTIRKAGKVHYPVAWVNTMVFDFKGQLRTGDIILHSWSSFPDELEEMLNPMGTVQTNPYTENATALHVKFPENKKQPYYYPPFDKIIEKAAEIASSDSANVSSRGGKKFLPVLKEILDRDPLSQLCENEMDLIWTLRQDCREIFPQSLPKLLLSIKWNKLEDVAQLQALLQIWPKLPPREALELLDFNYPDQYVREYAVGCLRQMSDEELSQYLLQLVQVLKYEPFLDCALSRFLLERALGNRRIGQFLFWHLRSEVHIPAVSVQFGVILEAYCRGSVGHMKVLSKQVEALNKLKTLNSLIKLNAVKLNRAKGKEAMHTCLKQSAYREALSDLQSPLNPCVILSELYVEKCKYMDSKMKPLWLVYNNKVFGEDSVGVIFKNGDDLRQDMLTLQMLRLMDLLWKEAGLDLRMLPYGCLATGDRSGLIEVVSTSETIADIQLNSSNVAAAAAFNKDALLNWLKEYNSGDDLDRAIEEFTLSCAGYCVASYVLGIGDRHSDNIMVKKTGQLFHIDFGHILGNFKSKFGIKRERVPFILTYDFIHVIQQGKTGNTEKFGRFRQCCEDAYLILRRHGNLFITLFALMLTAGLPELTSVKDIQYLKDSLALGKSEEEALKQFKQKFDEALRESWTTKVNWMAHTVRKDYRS

[9] = target: T1, Phosphatidylinositol 4,5-bisphosphate 3-kinase catalytic subunit gamma isoform; experiment: Inhibition of PI3K-gamma (unknown origin) at 10 nM after 40 mins by ADP-Glo luminescent kinase assay; how it was run: as §2
Target sequence in this assay (P48736 whole entry, looked up, canonical isoform): as the sequence (P48736 whole entry, canonical isoform) above

[10] = Half life in rat liver microsomes; format: ADME
[11] = target: T3, Phosphatidylinositol 4,5-bisphosphate 3-kinase catalytic subunit beta isoform; experiment: Inhibition of PI3K-beta (unknown origin) after 40 mins by ADP-Glo luminescent kinase assay
How it was run: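 ADP-Glo reagent stopped the reaction (40 min), then detection reagent was added (60 min) and luminescence read. Percent inhibition was derived from RLU.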
Target sequence in this assay (P42338 whole entry, canonical isoform): as the sequence (P42338 whole entry, looked up, canonical isoform) above

[12] = target: Serine/threonine-protein kinase mTOR (Homo sapiens, UniProt P42345); experiment: Inhibition of mTOR kinase (unknown origin) assessed as suppression of ULight-4E-BP1 substrate phosphorylation incubated for 1 hr by lance ultra assay
[13] = target: Phosphatidylinositol 4,5-bisphosphate 3-kinase catalytic subunit delta isoform (Homo sapiens, UniProt O00329); experiment: Inhibition of PI3K-delta (unknown origin) using PIP2 as substrate incubated for 1 hr by Kinase-Glo luminescent kinase assay
[14] = Antitumor activity against human Bel7404 cells xenografted in BALB/c nude mouse assessed as reduction in tumor volume at 50 mg/kg, po qd for 14 consecutive days relative to control; format: functional, BEL-7404; design: scale not given: the % may be the effect or the level left
How it was run: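 Male BALB/c nude mice carried implanted BEL-7404 tumours and were randomized once tumours reached 100–300 mm³ (about 12 days); there were 6 per treated group and 8 controls. Drug in 5% polysorbate 80/water was given orally once daily for 14 days from day 13. Tumour volume (1/2·a·b·b) and body weight were tracked, with sacrifice on day 29. The read-out was relative tumour volume versus vehicle, reported as mean SE.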

Sequence of Phosphatidylinositol 4,5-bisphosphate 3-kinase catalytic subunit alpha isoform (P42336 whole entry, canonical isoform): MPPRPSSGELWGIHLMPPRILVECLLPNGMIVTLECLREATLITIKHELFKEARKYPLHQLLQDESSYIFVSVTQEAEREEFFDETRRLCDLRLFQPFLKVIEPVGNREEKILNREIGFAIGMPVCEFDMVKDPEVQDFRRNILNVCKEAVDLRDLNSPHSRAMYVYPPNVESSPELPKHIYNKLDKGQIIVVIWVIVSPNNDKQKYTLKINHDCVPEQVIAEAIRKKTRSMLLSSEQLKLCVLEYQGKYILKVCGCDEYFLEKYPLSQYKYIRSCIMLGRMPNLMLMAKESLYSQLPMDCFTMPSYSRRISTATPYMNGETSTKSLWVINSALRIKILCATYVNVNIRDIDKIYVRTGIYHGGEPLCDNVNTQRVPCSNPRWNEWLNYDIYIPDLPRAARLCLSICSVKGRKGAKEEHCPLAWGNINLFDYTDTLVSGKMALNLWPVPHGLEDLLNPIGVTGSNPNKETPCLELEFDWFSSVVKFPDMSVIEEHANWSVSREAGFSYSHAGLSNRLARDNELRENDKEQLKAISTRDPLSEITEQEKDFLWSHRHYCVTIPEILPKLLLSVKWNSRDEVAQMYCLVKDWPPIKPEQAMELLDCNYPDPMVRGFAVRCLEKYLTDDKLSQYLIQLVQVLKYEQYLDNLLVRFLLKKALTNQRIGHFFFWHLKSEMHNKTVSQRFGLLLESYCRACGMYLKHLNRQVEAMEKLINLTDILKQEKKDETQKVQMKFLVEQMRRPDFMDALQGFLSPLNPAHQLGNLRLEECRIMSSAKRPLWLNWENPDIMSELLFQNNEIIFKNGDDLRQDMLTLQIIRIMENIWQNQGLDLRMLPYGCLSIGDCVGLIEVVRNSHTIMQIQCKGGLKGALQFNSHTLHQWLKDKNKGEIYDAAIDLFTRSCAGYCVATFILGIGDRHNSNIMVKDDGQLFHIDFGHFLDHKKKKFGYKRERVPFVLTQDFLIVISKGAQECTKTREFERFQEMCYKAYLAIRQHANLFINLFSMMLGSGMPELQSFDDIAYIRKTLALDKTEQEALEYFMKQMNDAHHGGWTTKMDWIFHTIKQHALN

Row | IC50 [5] | IC50 [6] | inhibition [7] | inhibition [8] | inhibition [9] | half-life [10] | IC50 [11] | IC50 [12] | IC50 [13] | Compound | IC50 [1] | IC50 [2] | IC50 [3] | IC50 [4] | Activity [14]
1 |  | 33 nM | 1.2% | 21% | 68% |  |  |  |  | CCN(CC)CC#Cc1ccnc2ccc(-c3cnc(OC)c(NS(=O)(=O)c4ccc(F)cc4F)c3)cc12 | 2430 nM | 2270 nM | 300 nM | 2680 nM | 
2 |  | 70 nM | 7.7% | 5.8% | 49% |  |  |  |  | COc1ncc(-c2ccc3nccc(C#CCN4CCC(C)CC4)c3c2)cc1NS(=O)(=O)c1ccc(F)cc1F | 2900 nM | 4020 nM | 1550 nM | 7990 nM | 
3 |  | 32 nM | 10% | 17% | 70% |  |  |  |  | COc1ncc(-c2ccc3nccc(C#CCN(C)C)c3c2)cc1NS(=O)(=O)c1ccc(F)cc1 | 970 nM | 1340 nM | 1160 nM | 2080 nM | 
4 |  | 3.9 nM | 16% | 57% | 90% | 28.4 min |  |  |  | COc1ncc(-c2ccc3nccc(C#CCN(C)CCO)c3c2)cc1NS(=O)(=O)c1ccc(F)cc1F | 1010 nM | 1150 nM | 80 nM | 2800 nM | 
5 |  | > 100 nM | 3.2% | 13% | 10% |  |  |  |  | COc1ncc(-c2ccc3nccc(C#CCN(C4CCCCC4)C4CCCCC4)c3c2)cc1NS(=O)(=O)c1ccc(F)cc1F | 12000 nM | 11700 nM | 6100 nM | 27700 nM | 

The next lines start with the compound.

Row | Compound | IC50 [5] | IC50 [6] | inhibition [7] | inhibition [8] | inhibition [9] | half-life [10] | IC50 [11] | IC50 [12] | IC50 [13] | IC50 [1] | IC50 [2] | IC50 [3] | IC50 [4] | Activity [14]
6 | COc1ncc(-c2ccc3nccc(-c4ccnnc4)c3c2)cc1NS(=O)(=O)c1ccc(F)cc1F [OMIPALISIB] | 0.6 nM |  |  |  |  |  |  |  |  | 600 nM | 10 nM | 10 nM | 130 nM | 
7 | COc1ncc(-c2ccc3nccc(C#CCN(C)C)c3c2)cc1NS(=O)(=O)c1ccc(F)cc1F |  | 3.7 nM | 6.1% | 41% | 81% | 18.8 min |  |  |  | 110 nM | 1080 nM | 230 nM | 1670 nM | 
8 | CCOC(=O)N1CCN(CC#Cc2ccnc3ccc(-c4cnc(OC)c(NS(=O)(=O)c5ccc(F)cc5F)c4)cc23)CC1 | 4 nM | 5.5 nM | 20.7% | 30% | 82% | 46.5 min | 23 nM | 9.9 nM | 19 nM | 110 nM | 1390 nM | 480 nM | 3810 nM | 
9 | CNC(=O)c1cc(Oc2ccc(NC(=O)Nc3ccc(Cl)c(C(F)(F)F)c3)cc2)ccn1 [SORAFENIB] |  |  |  |  |  |  |  |  |  |  |  |  |  | 44%
10 | COc1ncc(-c2ccc3nccc(C#CCN4CCCCC4)c3c2)cc1NS(=O)(=O)c1ccc(F)cc1F |  | 37 nM | 3% | 1.4% | 55% |  |  |  |  | 1810 nM | 3610 nM | 2300 nM | 10300 nM | 
11 | COc1ncc(-c2ccc3nccc(C#CCN4CCOCC4)c3c2)cc1NS(=O)(=O)c1ccc(F)cc1F |  | 2.1 nM | 35% | 70% | 96% | 36.9 min |  |  |  | 240 nM | 510 nM | 40 nM | 1990 nM | 
12 | COc1ncc(-c2ccc3nccc(C#CCN4CCCCC4C)c3c2)cc1NS(=O)(=O)c1ccc(F)cc1F (centres undefined) |  | 61 nM | 4.6% | 11% | 59% |  |  |  |  | 1350 nM | 4520 nM | 1140 nM | 4730 nM | 
